Data from ChEMBL document CHEMBL1132636, “Phthalein derivatives as a new tool for selectivity in thymidylate synthase inhibition” (J Med Chem, 1999).
Values after ≈ are worked out from the molar mass of the structure shown.

Assays:
[1] = biological target: Thymidylate synthase (Homo sapiens) (UniProt P04818)
[2] = test system: Staphylococcus aureus; experiment: In vitro evaluation for minimum germicidal effect on Staphylococcus aureus was determined; assay type: functional
[3] = test system: Streptococcus; experiment: In vitro inhibition of Streptococcus growth.; assay type: functional
Summary of the method: (§1)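 Bacterial clinical isolates (S. aureus, group D Streptococcus) grown in nutrient broth pH 7.2, inoculum 10³ cells/tube, with serial dilutions of compound from a DMSO stock.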

[4] = test system: Cryptococcus neoformans; experiment: In vitro inhibition of Cryptococcus neoformans growth.; assay type: functional
Summary of the method: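 Cr. neoformans in Sabouraud dextrose broth pH 5.7, 10³ blastospores or CFU/tube, serial compound dilutions, 37 °C, read after 5 days. MIC is the lowest concentration with no macroscopic growth. MGC is taken by subculturing negative tubes onto drug-free Sabouraud agar.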

[5] = test system: Staphylococcus aureus; experiment: In vitro inhibition of Staphylococcus aureus growth.; assay type: functional
Summary of the method: as §1

[6] = test system: MT4; experiment: In vitro cytotoxicity against mock infected MT-4 cells.; assay type: functional; settings: Homo sapiens
Summary of the method: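 Uninfected MT-4 cells, 1 × 10⁴ per well in RPMI with 10% FCS, with serial compound dilutions from a DMSO stock. Incubated 4 days at 37 °C, run in parallel with the anti-HIV assay. Viable cells counted by MTT; reported as CC50.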

[7] = test system: Streptococcus; experiment: In vitro minimum concentration for germicidal effect on Streptococcus.; assay type: functional
[8] = Ratio of cytotoxic concentration to that of minimum inhibitory concentration against Streptococcus (CC50/MIC50).; assay type: functional
[9] = test system: thymidylate synthase (Lactobacillus casei)
[10] = test system: thymidylate synthase (Pneumocystis carinii)
[11] = test system: thymidylate synthase (Cryptococcus neoformans)
[12] = biological target: T1, Thymidylate synthase (Lactobacillus casei) (UniProt P00469); experiment: Compound was evaluated for the percentage inhibition against Lactobacillus casei Thymidylate synthase (LcTS) at 27 uM; settings: Lacticaseibacillus casei
T1 sequence (whole entry): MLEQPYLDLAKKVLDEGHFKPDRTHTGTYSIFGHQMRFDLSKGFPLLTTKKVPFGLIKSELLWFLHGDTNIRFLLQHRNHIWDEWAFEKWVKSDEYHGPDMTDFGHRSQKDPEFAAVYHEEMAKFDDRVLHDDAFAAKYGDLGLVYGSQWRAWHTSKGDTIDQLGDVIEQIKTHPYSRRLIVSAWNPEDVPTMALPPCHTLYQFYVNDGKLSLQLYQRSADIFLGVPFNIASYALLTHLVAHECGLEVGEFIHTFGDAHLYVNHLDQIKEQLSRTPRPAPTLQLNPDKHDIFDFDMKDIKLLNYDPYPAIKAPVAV
Summary of the method: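 Single concentration 27 µM, initial TS rates measured with and without inhibitor; IF = Vii/Vi. Purified L. casei TS, TES 50 mM pH 7.4 buffer with MgCl2, formaldehyde, EDTA, 2-mercaptoethanol; dUMP 120 µM, folate 60 µM, 20 °C. Read-out is absorbance rise at 340 nm. At least three determinations, each within 10% of the mean.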

[13] = biological target: T1, Thymidylate synthase (Lactobacillus casei); settings: Lacticaseibacillus casei

Sequence of Thymidylate synthase (Homo sapiens) (P04818 2-313 limits assumed): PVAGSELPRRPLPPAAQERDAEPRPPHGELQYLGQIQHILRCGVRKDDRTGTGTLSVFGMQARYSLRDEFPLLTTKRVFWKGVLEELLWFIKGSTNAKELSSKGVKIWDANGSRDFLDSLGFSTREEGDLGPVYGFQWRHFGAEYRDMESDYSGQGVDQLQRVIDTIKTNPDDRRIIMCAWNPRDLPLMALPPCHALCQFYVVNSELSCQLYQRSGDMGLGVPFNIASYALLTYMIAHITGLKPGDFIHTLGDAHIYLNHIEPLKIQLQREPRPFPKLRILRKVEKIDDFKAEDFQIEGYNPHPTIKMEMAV

Structure (SMILES)	IF [1]	MGC [2] [µM]	MIC [3] [µM]	MIC [4] [µM]	MIC [5] [µM]	CC50 [6] [µM]	MGC [7] [µM]	SI [8]	IF [9]	IF [10]	IF [11]	inhibition [12] [%]	IF [13]
O=C1OC(c2ccc(O)c(Cl)c2)(c2ccc(O)c(Cl)c2)c2cccc3cccc1c23	0.814	14	1.8 (≈ 0.787 µg/mL)	9.37 (≈ 4.1 µg/mL)	7 (≈ 3.06 µg/mL)	46	3.5	–	–	–	–	–	–
O=C1OC(c2ccc(O)c(Cl)c2)(c2ccc(O)c(Cl)c2)c2cc3ccccc3cc21	0.103	6.2	3.1 (≈ 1.36 µg/mL)	> 200	3.1 (≈ 1.36 µg/mL)	120	6.2	39.6	0.093	–	–	–	–
O=C1OC(c2ccc(O)cc2)(c2ccc(O)cc2)c2ccc([N+](=O)[O-])c3cccc1c23	0.424	30	> 41	> 41	15 (≈ 6.2 µg/mL)	41	–	–	–	–	–	–	–
O=C1OC(c2ccc(O)cc2)(c2ccc(O)cc2)c2cc3ccccc3cc21	0.594	68	34 (≈ 12.5 µg/mL)	> 79	17 (≈ 6.26 µg/mL)	79	34	2.3	0.247	0.459	0.215	–	–
COc1ccc(C2(c3ccc(OC)cc3)OC(=O)c3cccc4cccc2c34)cc1	1	–	> 21	> 21	> 21	21	–	–	0.624	0.749	0.836	47	–
O=C1OC(c2ccc(O)cc2)(c2ccc(O)cc2)c2ccc(Cl)c3cccc1c23.O=C1OC(c2ccc(O)cc2)(c2ccc(O)cc2)c2cccc3c(Cl)ccc1c23	0.438	16	8	> 69	8	69	8	–	–	–	–	–	–
O=C1OC(c2ccc(O)cc2)(c2ccc(O)cc2)c2ccccc21 [PHENOLPHTHALEIN]	0.182	–	38 (≈ 12.1 µg/mL)	> 58	> 58	58	58	–	–	–	–	–	0.444
O=C1OC(c2ccc(O)cc2)(c2ccc(O)cc2)c2cccc3cccc1c23	0.272	41	17 (≈ 6.26 µg/mL)	> 41	34 (≈ 12.5 µg/mL)	41	34	–	–	–	–	–	–
O=C1OC(c2ccc(O)c(Cl)c2)(c2ccc(O)c(Cl)c2)c2ccc(Cl)c3cccc1c23.O=C1OC(c2ccc(O)c(Cl)c2)(c2ccc(O)c(Cl)c2)c2cccc3c(Cl)ccc1c23	1	3	1.6	9.37	3	63	1.6	–	–	–	–	–	–
O=C1OC(O)(c2ccccc2O)c2cccc3cccc1c23 (stereo not drawn)	0.957	–	171 (≈ 50 µg/mL)	18.7 (≈ 5.47 µg/mL)	> 263	263	263	1.5	0.781	0.151	0.576	–	–
Cc1ccc(C(C)C)c(O)c1C1(O)OC(=O)c2cccc3cccc1c23 (stereo not drawn)	1	–	72 (≈ 25.1 µg/mL)	> 89	> 89	89	>89	–	–	–	–	–	–
O=C1OC(c2ccc(O)c(Cl)c2)(c2ccc(O)c(Cl)c2)c2ccccc21	0.67	64	32 (≈ 12.4 µg/mL)	> 77	32 (≈ 12.4 µg/mL)	77	32	2.4	0.47	0.725	0.704	–	–
O=C1OC(c2ccc(O)c(Cl)c2)(c2ccc(O)c(Cl)c2)c2ccc(Br)c3cccc1c23.O=C1OC(c2ccc(O)c(Cl)c2)(c2ccc(O)c(Cl)c2)c2cccc3c(Br)ccc1c23	1	12.5	3.1	> 200	3.1	154	3.1	49.6	0.36	–	–	–	–
O=C1OC(c2ccc(O)cc2)(c2ccc(O)cc2)c2ccc3c4c(ccc1c24)CC3	0.475	32	16 (≈ 6.31 µg/mL)	> 53	16 (≈ 6.31 µg/mL)	53	32	3.3	0.409	0.344	0.344	–	–
O=C1OC(O)(c2ccc(O)c(Cl)c2)c2ccc([N+](=O)[O-])c3cccc1c23 (stereo not drawn)	1	17	8 (≈ 2.97 µg/mL)	> 66	4 (≈ 1.49 µg/mL)	66	8	8.24	0.086	0.418	< 0.04	–	–
O=C1OC(c2ccc(O)cc2)(c2ccc(O)cc2)c2ccc(Br)c3cccc1c23.O=C1OC(c2ccc(O)cc2)(c2ccc(O)cc2)c2cccc3c(Br)ccc1c23	0.453	28	7	37.5	7	76	28	10.8	0.112	0.536	0.243	–	–
O=C1OC(c2ccc(O)c(F)c2)(c2ccc(O)c(F)c2)c2cccc3cccc1c23	1	50	25 (≈ 10.1 µg/mL)	> 200	25 (≈ 10.1 µg/mL)	117	25	–	–	–	–	–	–
O=C1OC(c2ccc(O)c(F)c2)(c2ccc(O)c(F)c2)c2cc3ccccc3cc21	0.521	30	15 (≈ 6.07 µg/mL)	> 94	15 (≈ 6.07 µg/mL)	94	15	6.2	0.298	0.582	0.507	–	–
O=C1OC(c2ccc(O)cc2)(c2ccc(O)c3ccccc23)c2ccccc21 (stereo not drawn)	0.172	54	8 (≈ 2.95 µg/mL)	> 54	17 (≈ 6.26 µg/mL)	54	34	6.7	0.529	0.498	0.389	–	–
